From ChEMBL document CHEMBL1275244, “Antimicrobial resistance among respiratory pathogens in Spain: latest data and changes over 11 years (1996-1997 to 2006-2007)” (2010)
In brackets after ≈: the same amount, converted by molar mass.

How the values were obtained:
Type in all cases: functional
Haemophilus influenzae [1] = assay: Antimicrobial activity against Haemophilus influenzae clinical isolates assessed as susceptible isolates by PK/PD technique in presence […] of beta-lactamase inhibitor clavulanic acid; set-up: scale not given: the % may be the effect or the level left
Streptococcus pneumoniae [2] = assay: Antimicrobial activity against Streptococcus pneumoniae clinical isolates assessed as resistant isolates by broth dilution method in presence of beta-lactamase inhibitor clavulanic acid
Summary of the method: (§1)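 S. pneumoniae clinical isolates were kept frozen at −70°C in duplicate and recovered by hot-loop touching to avoid repeated freeze-thaw. MICs were measured by CLSI broth microdilution as in force in the study year, with S. pneumoniae ATCC 49619 as control strain. Susceptibility categories were interpreted using CLSI M100-S19 breakpoints.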

Streptococcus pneumoniae [3] = assay: Antimicrobial activity against Streptococcus pneumoniae clinical isolates assessed as susceptible isolates by PK/PD technique in presence of beta-lactamase inhibitor clavulanic acid
Streptococcus pneumoniae [4] = assay: Antimicrobial activity against Streptococcus pneumoniae clinical isolates assessed as susceptible isolates by PK/PD technique in presence of […] beta-lactamase inhibitor clavulanic acid
Streptococcus pneumoniae [5] = assay: Antimicrobial activity against Streptococcus pneumoniae clinical isolates by broth dilution method in presence of beta-lactamase inhibitor clavulanic acid
Summary of the method: (§2)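 Isolates kept frozen at −70°C in duplicate and revived by hot-loop touching. MICs by the CLSI broth microdilution method active in the year of study, with S. pneumoniae ATCC 49619 as control. Categories assigned with CLSI M100-S19 breakpoints.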

Streptococcus pneumoniae [6] = assay: Antimicrobial activity against Streptococcus pneumoniae clinical isolates assessed as susceptible isolates by broth dilution method in presence of beta-lactamase inhibitor clavulanic acid; summary of the method: as §2
Haemophilus influenzae [7] = assay: Antimicrobial activity against Haemophilus influenzae clinical isolates assessed as susceptible isolates by broth dilution method in presence of beta-lactamase inhibitor clavulanic acid
Summary of the method: (§3)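 Clinical isolates stored in duplicate at −70°C and recovered by the hot-loop touching method. MICs by the CLSI broth microdilution method current in the study year, in Haemophilus test medium (HTM). Growth support of HTM checked with H. influenzae ATCC 10211. Controls were H. influenzae ATCC 49247 and ATCC 49766 and E. coli ATCC 35218. Susceptibility interpreted per CLSI M100-S19.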

Haemophilus influenzae [8] = assay: Antimicrobial activity against Haemophilus influenzae clinical isolates assessed as susceptible isolates by PK/PD technique in presence of beta-lactamase inhibitor clavulanic acid
Haemophilus influenzae [9] = assay: Antimicrobial activity against Haemophilus influenzae clinical isolates assessed as resistant isolates by broth dilution method in presence of beta-lactamase inhibitor clavulanic acid
Summary of the method: (§4)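 H. influenzae clinical isolates were stored at −70°C in duplicate and recovered by the hot-loop touching method without repeated thawing. MICs were determined by CLSI broth microdilution in Haemophilus test medium, following the method current in the study year. Each medium batch was checked for growth support with H. influenzae ATCC 10211. Controls were H. influenzae ATCC 49247 and ATCC 49766 and E. coli ATCC 35218. Categories were assigned per CLSI M100-S19.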

Streptococcus pyogenes [10] = assay: Antimicrobial activity against Streptococcus pyogenes clinical isolates by broth dilution method in presence of beta-lactamase inhibitor clavulanic acid
Summary of the method: (§5)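 S. pyogenes clinical isolates held at −70°C in duplicate and recovered by hot-loop touching. MICs by the CLSI broth microdilution method in force in the study year, interpreted per CLSI M100-S19.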

Haemophilus influenzae [11] = assay: Antimicrobial activity against Haemophilus influenzae clinical isolates by broth dilution method in presence of beta-lactamase inhibitor clavulanic acid; summary of the method: as §3
Streptococcus pyogenes [12] = assay: Antimicrobial activity against Streptococcus pyogenes clinical isolates assessed as resistant isolates by broth dilution method
Summary of the method: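 S. pyogenes clinical isolates were held at −70°C in duplicate and revived by the hot-loop touching method. MICs were obtained by the CLSI broth microdilution procedure active in the year of study. Resistance was interpreted according to CLSI M100-S19.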

Haemophilus influenzae [13] = assay: Antimicrobial activity against Haemophilus influenzae clinical isolates assessed as susceptible isolates by PK/PD technique
Streptococcus pneumoniae [14] = assay: Antimicrobial activity against Streptococcus pneumoniae clinical isolates assessed as susceptible isolates by PK/PD technique
Streptococcus pyogenes [15] = assay: Antimicrobial activity against Streptococcus pyogenes clinical isolates by broth dilution method
Haemophilus influenzae [16] = assay: Antimicrobial activity against Haemophilus influenzae clinical isolates assessed as susceptible isolates by broth dilution method
Haemophilus influenzae [17] = assay: Antimicrobial activity against Haemophilus influenzae clinical isolates by broth dilution method
Haemophilus influenzae [18] = assay: Antimicrobial activity against Haemophilus influenzae clinical isolates assessed as resistant isolates by broth dilution method
Streptococcus pneumoniae [19] = assay: Antimicrobial activity against Streptococcus pneumoniae clinical isolates by broth dilution method
Streptococcus pyogenes [20] = assay: Antimicrobial activity against Streptococcus pyogenes clinical isolates assessed as susceptible isolates by broth dilution method; summary of the method: as §5
Streptococcus pneumoniae [21] = assay: Antimicrobial activity against Streptococcus pneumoniae clinical isolates assessed as resistant isolates by broth dilution method
Streptococcus pneumoniae [22] = assay: Antimicrobial activity against Streptococcus pneumoniae clinical isolates assessed as susceptible isolates by broth dilution method; summary of the method: as §2
Streptococcus pneumoniae [23] = assay: Antimicrobial activity against Streptococcus pneumoniae clinical isolates assessed as susceptible isolates by based on parenterally dosed PK/PD technique
Streptococcus pneumoniae [24] = assay: Antimicrobial activity against Streptococcus pneumoniae clinical isolates assessed as susceptible isolates by po dosed PK/PD technique
Haemophilus influenzae [25] = assay: Antimicrobial activity against Haemophilus influenzae clinical isolates assessed as susceptible isolates by based on po dosed broth dilution method; summary of the method: as §3
Streptococcus pneumoniae [26] = assay: Antimicrobial activity against Streptococcus pneumoniae clinical isolates assessed as susceptible isolates by based on parenterally dosed broth dilution method; summary of the method: as §2
Streptococcus pneumoniae [27] = assay: Antimicrobial activity against Streptococcus pneumoniae clinical isolates by based on parenterally dosed broth dilution method; summary of the method: as §2
Haemophilus influenzae [28] = assay: Antimicrobial activity against Haemophilus influenzae clinical isolates by based on po dosed PK/PD technique
Haemophilus influenzae [29] = assay: Antimicrobial activity against Haemophilus influenzae clinical isolates assessed as resistant isolates by based on po dosed broth dilution method; summary of the method: as §4
Streptococcus pneumoniae [30] = assay: Antimicrobial activity against Streptococcus pneumoniae clinical isolates assessed as susceptible isolates by based on po dosed broth dilution method; summary of the method: as §2
Streptococcus pneumoniae [31] = assay: Antimicrobial activity against Streptococcus pneumoniae clinical isolates assessed as resistant isolates by based on po dosed broth dilution method; summary of the method: as §1
Streptococcus pneumoniae [32] = assay: Antimicrobial activity against Streptococcus pneumoniae clinical isolates assessed as resistant isolates by based on parenterally dosed broth dilution method in presence of beta-lactamase inhibitor clavulanic acid; summary of the method: as §1
Streptococcus pneumoniae [33] = assay: Antimicrobial activity against Streptococcus pneumoniae clinical isolates by based on po dosed broth dilution method; summary of the method: as §2
Haemophilus influenzae [34] = assay: Antimicrobial activity against Haemophilus influenzae clinical isolates by based on po dosed broth dilution method; summary of the method: as §4

Row | SMILES | Activity (Streptococcus pyogenes [12]) [%] | Activity (Haemophilus influenzae [13]) [%] | Activity (Streptococcus pneumoniae [14]) [%] | MIC50 (Streptococcus pyogenes [15]) [µg/mL] | MIC90 (Streptococcus pyogenes [15]) [µg/mL] | Activity (Haemophilus influenzae [16]) [%] | MIC50 (Haemophilus influenzae [17]) [µg/mL] | MIC90 (Haemophilus influenzae [17]) [µg/mL] | Activity (Haemophilus influenzae [18]) [%] | MIC50 (Streptococcus pneumoniae [19]) [µg/mL] | MIC90 (Streptococcus pneumoniae [19]) [µg/mL] | Activity (Streptococcus pyogenes [20]) [%] | Activity (Streptococcus pneumoniae [21]) [%] | Activity (Streptococcus pneumoniae [22]) [%] | further results
1 | CC1(C)S[C@@H]2[C@H](NC(=O)[C@H](N)c3ccc(O)cc3)C(=O)N2[C@H]1C(=O)O [AMOXICILLIN] | – | – | – | – | – | – | – | – | – | – | – | – | – | – | Activity (Haemophilus influenzae [1]): 99.7%; Activity (Streptococcus pneumoniae [2]): 1.2%; Activity (Streptococcus pneumoniae [3]): 94.8%; Activity (Streptococcus pneumoniae [4]): 98.8%; MIC50 (Streptococcus pneumoniae [5]): ≤ 0.015 µg/mL; MIC90 (Streptococcus pneumoniae [5]): 1 µg/mL; Activity (Streptococcus pneumoniae [6]): 94.8%; Activity (Haemophilus influenzae [7]): 99.7%; Activity (Haemophilus influenzae [8]): 97.5%; Activity (Haemophilus influenzae [9]): 0.3%; MIC50 (Streptococcus pyogenes [10]): ≤ 0.015 µg/mL; MIC90 (Streptococcus pyogenes [10]): ≤ 0.015 µg/mL; MIC90 (Haemophilus influenzae [11]): 1 µg/mL; MIC50 (Haemophilus influenzae [11]; Haemophilus influenzae): 0.25 µg/mL
2 | CC1(C)S[C@@H]2[C@H](NC(=O)[C@H](N)c3ccccc3)C(=O)N2[C@H]1C(=O)O [AMPICILLIN] | 0 | 86.7 | 93.4 | ≤ 0.015 | ≤ 0.015 | 83.9 | 0.12 (≈ 0.343 µM) | 4 (≈ 11.4 µM) | 13.3 | ≤ 0.015 | 2 (≈ 5.72 µM) | 100 | – | – | –
3 | CC[C@H]1OC(=O)[C@H](C)[C@@H](O[C@H]2C[C@@](C)(OC)[C@@H](O)[C@H](C)O2)[C@H](C)[C@@H](O[C@@H]2O[C@H](C)C[C@H](N(C)C)[C@H]2O)[C@](C)(O)C[C@@H](C)CN(C)[C@H](C)[C@@H](O)[C@]1(C)O [AZITHROMYCIN] | 11.6 | 23.8 | 74.3 | ≤ 0.015 | 2 (≈ 2.67 µM) | 100 | 0.25 (≈ 0.334 µM) | 1 (≈ 1.34 µM) | 0 | ≤ 0.015 | ≥ 128 | 81.1 | 20.8 | 77.6 | –
4 | N[C@@H](C(=O)N[C@@H]1C(=O)N2C(C(=O)O)=C(Cl)CS[C@H]12)c1ccccc1 [CEFACLOR ANHYDROUS] | – | 25.8 | 75.9 | 0.03 (≈ 0.0816 µM) | < 0.06 | 97.8 | 1 (≈ 2.72 µM) | 4 (≈ 10.9 µM) | 0 | 0.125 (≈ 0.34 µM) | 16 (≈ 43.5 µM) | – | 19 | 79.1 | –
5 | CO/N=C(\C(=O)N[C@@H]1C(=O)N2C(C(=O)O)=C(COC(C)=O)CS[C@H]12)c1csc(N)n1 [CEFOTAXIME] | 0 | 99.9 | 99.6 | ≤ 0.015 | ≤ 0.015 | 99.9 | ≤ 0.015 | ≤ 0.015 | 0.1 | ≤ 0.015 | 0.25 (≈ 0.549 µM) | 100 | 0.2 | 99.6 | –
6 | CO/N=C(\C(=O)N[C@@H]1C(=O)N2C(C(=O)O)=C(COC(N)=O)CS[C@H]12)c1ccco1 [CEFUROXIME] | – | – | – | ≤ 0.015 | ≤ 0.015 | – | – | – | – | – | – | – | – | – | Activity (Streptococcus pneumoniae [23]): 99.3%; Activity (Streptococcus pneumoniae [24]): 94.5%; Activity (Haemophilus influenzae [25]): 99.3%; Activity (Streptococcus pneumoniae [26]): 83.8%; MIC50 (Streptococcus pneumoniae [27]): ≤ 0.015 µg/mL; MIC90 (Streptococcus pneumoniae [27]): 1 µg/mL (≈ 2.36 µM); Activity (Haemophilus influenzae [28]): 91.4%; Activity (Haemophilus influenzae [29]): 0.1%; Activity (Streptococcus pneumoniae [30]): 94.5%; Activity (Streptococcus pneumoniae [31]): 1.3%; Activity (Streptococcus pneumoniae [32]): 5.5%; MIC50 (Streptococcus pneumoniae [33]): ≤ 0.015 µg/mL; MIC90 (Streptococcus pneumoniae [33]): 1 µg/mL (≈ 2.36 µM); MIC50 (Haemophilus influenzae [34]): 0.5 µg/mL (≈ 1.18 µM); MIC90 (Haemophilus influenzae [34]): 1 µg/mL (≈ 2.36 µM)
7 | CC[C@H]1OC(=O)[C@H](C)[C@@H](O[C@H]2C[C@@](C)(OC)[C@@H](O)[C@H](C)O2)[C@H](C)[C@@H](O[C@@H]2O[C@H](C)C[C@H](N(C)C)[C@H]2O)[C@](C)(OC)C[C@@H](C)C(=O)[C@H](C)[C@@H](O)[C@]1(C)O [CLARITHROMYCIN] | 16.5 | 5.1 | 78.2 | ≤ 0.015 | 2 (≈ 2.67 µM) | 99.3 | 2 (≈ 2.67 µM) | 4 (≈ 5.35 µM) | 0 | ≤ 0.015 | ≥ 128 | 80.9 | 20.9 | 78.2 | –
8 | CC[C@H]1OC(=O)[C@H](C)[C@@H](O[C@H]2C[C@@](C)(OC)[C@@H](O)[C@H](C)O2)[C@H](C)[C@@H](O[C@@H]2O[C@H](C)C[C@H](N(C)C)[C@H]2O)[C@](C)(O)C[C@@H](C)C(=O)[C@H](C)[C@@H](O)[C@]1(C)O [ERYTHROMYCIN] | 19 | 32.5 | 78.9 | ≤ 0.015 | 2 (≈ 2.73 µM) | – | 1 (≈ 1.36 µM) | 4 (≈ 5.45 µM) | – | ≤ 0.015 | ≥ 128 | 80.6 | 21.1 | 78.9 | –
9 | C[C@H]1COc2c(N3CCN(C)CC3)c(F)cc3c(=O)c(C(=O)O)cn1c23.C[C@H]1COc2c(N3CCN(C)CC3)c(F)cc3c(=O)c(C(=O)O)cn1c23.O [LEVOFLOXACIN] | 0 | 99.9 | 97.7 | 0.125 | 0.25 | 99.9 | ≤ 0.015 | ≤ 0.015 | 0.1 | 0.125 | 0.25 | 100 | 0.5 | 97.6 | –
10 | CC1(C)S[C@@H]2[C@H](NC(=O)Cc3ccccc3)C(=O)N2[C@H]1C(=O)O [PENICILLIN G] | 0 | – | – | ≤ 0.015 | ≤ 0.015 | – | – | – | – | – | – | 100 | – | – | Activity (Streptococcus pneumoniae [26]): 99.8%; MIC50 (Streptococcus pneumoniae [27]): ≤ 0.015 µg/mL; MIC90 (Streptococcus pneumoniae [27]): 0.5 µg/mL (≈ 1.5 µM); Activity (Streptococcus pneumoniae [30]): 77.1%; Activity (Streptococcus pneumoniae [31]): 0.9%; Activity (Streptococcus pneumoniae [32]): 0%; MIC50 (Streptococcus pneumoniae [33]): ≤ 0.015 µg/mL; MIC90 (Streptococcus pneumoniae [33]): 0.5 µg/mL (≈ 1.5 µM)
